Experimental data from different studies.
Lines come from different studies, so protocols differ.
Target: Dual specificity mitogen-activated protein kinase kinase 5 (MAP2K5, Homo sapiens, UniProt Q13163)
One construct used (Q13163 1-448): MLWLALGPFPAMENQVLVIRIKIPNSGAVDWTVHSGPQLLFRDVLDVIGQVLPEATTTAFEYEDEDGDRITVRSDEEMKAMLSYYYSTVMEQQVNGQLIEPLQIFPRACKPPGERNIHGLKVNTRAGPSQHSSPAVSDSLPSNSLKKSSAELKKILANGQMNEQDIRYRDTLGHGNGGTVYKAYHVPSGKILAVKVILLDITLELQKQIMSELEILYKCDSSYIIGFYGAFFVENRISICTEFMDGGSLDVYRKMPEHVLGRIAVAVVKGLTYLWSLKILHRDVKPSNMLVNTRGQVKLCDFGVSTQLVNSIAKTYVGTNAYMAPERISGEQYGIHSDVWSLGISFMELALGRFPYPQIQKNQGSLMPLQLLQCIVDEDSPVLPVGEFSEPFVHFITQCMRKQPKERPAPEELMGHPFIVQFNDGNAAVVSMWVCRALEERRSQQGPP

| SMILES | read-out | action | method | tested at | endpoint | result |
| --- | --- | --- | --- | --- | --- | --- |
| CC(C)(C)c1nc(-c2cccc(NS(=O)(=O)c3c(F)cccc3F)c2F)c(-c2ccnc(N)n2)s1 | enzyme activity | inhibitor | radiometric | 1 µM | remaining activity | 90% |
| Cc1sc(C(=O)NC2COC2)cc1-n1cc(NC(=O)Nc2c(F)cccc2Cl)cn1 | enzyme activity | inhibitor | – | 10 µM | remaining activity | 96.8% |
| COc1cccc2c(NCc3ccccc3)nc(-n3c(N)nc4ccccc43)nc12 | target engagement in cells | inhibitor | chemoproteomics | 20 mM | inhibition | 6.7% |
| Nc1ncnc2occ(-c3ccc(NC(=O)Nc4cc(C(F)(F)F)ccc4F)cc3)c12 | cell-free assay | inhibitor | – | 20 µM | remaining signal | 0.15% |
| O=C(Nc1cnn(-c2csc(C(=O)NC3COC3)c2)c1)Nc1ccccc1Cl | enzyme activity | inhibitor | – | 5 µM | remaining activity | 98.2% |
| CC1=C(C#N)C(c2ccc3c(c2)c(NC(=O)c2ccccc2C)nn3C)C(C#N)=C(C)N1 | cell-free assay | – | competition with immobilised ligand | 1 µM | remaining binding | 79% |
| CC(C)(C)c1nc2c(s1)c1nc(N)ncc1c1ccc(NS(=O)(=O)c3c(F)cccc3F)c(F)c12 | enzyme activity | inhibitor | radiometric | 1 µM | remaining activity | 80% |
| CCCCNc1ncc2c(-c3ccc(F)cc3)nn(C[C@H]3CC[C@H](N)CC3)c2n1 | target engagement in cells | inhibitor | chemoproteomics | 20 mM | inhibition | 83% |
| CC(C)(O)c1cncc(-c2nc3ccc(F)cc3n2C2CC2)c1 | cell-free assay | – | competition with immobilised ligand | 1 µM | remaining binding | 100% |
| Cc1ccc(C(=O)Nc2ccc(CN3CCN(C)CC3)c(C(F)(F)F)c2)cc1C#Cc1cnc2cccnn12 | enzyme activity | inhibitor | – | 23.5 nM | remaining activity | 2.4% |
